Results as given in ChEMBL document CHEMBL3804761, “Synthesis of a stable and orally bioavailable englerin analogue” (Bioorg Med Chem Lett, 2016).

Experiments:
Format in all cases: functional
KM12 = experiment: Growth inhibition of human KM12 cells assessed as cell growth at 10 uM incubated for 48 hrs by sulforhodamine B assay relative to control; conditions: KM12, 48 h, read-out: Activity
In short: (§1)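 Run in the standard NCI 60-cell-line screen. Cells were exposed to drug for two days, and the read-out was sulforhodamine B staining. Compound was tested at a single final concentration of 10 µM in every line, and results are reported as growth percent.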

[1] = Growth inhibition of human SF295 cells assessed as cell growth at 10 uM incubated for 48 hrs by sulforhodamine B assay relative to control; conditions: SF-295, 48 h, read-out: Activity; in short: as §1
[2] = Growth inhibition of human SNB75 cells assessed as cell growth at 10 uM incubated for 48 hrs by sulforhodamine B assay relative to control; conditions: SNB-75, 48 h, read-out: Activity; in short: as §1
[3] = Growth inhibition of human UACC62 cells assessed as cell growth at 10 uM incubated for 48 hrs by sulforhodamine B assay relative to control; conditions: UACC-62, 48 h, read-out: Activity
In short: (§2)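 NCI 60-cell line standard protocol, one-dose screen: single final concentration 10 µM, 2-day drug exposure, sulforhodamine B (SRB) endpoint; read-out is growth percent relative to untreated control.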

[4] = Growth inhibition of human OVCAR4 cells assessed as cell growth at 10 uM incubated for 48 hrs by sulforhodamine B assay relative to control; conditions: OVCAR-4, 48 h, read-out: Activity; in short: as §1
[5] = Growth inhibition of human TK10 cells assessed as cell growth at 10 uM incubated for 48 hrs by sulforhodamine B assay relative to control; conditions: TK-10, 48 h, read-out: Activity; in short: as §2
MCF7 = experiment: Growth inhibition of human MCF7 cells assessed as cell growth at 10 uM incubated for 48 hrs by sulforhodamine B assay relative to control; conditions: MCF7, 48 h, read-out: Activity; in short: as §1
MDA-MB-231 = experiment: Growth inhibition of human MDA-MB-231 cells assessed as cell growth at 10 uM incubated for 48 hrs by sulforhodamine B assay relative to control; conditions: MDA-MB-231, 48 h, read-out: Activity; in short: as §1
[6] = Growth inhibition of human BT549 cells assessed as cell growth at 10 uM incubated for 48 hrs by sulforhodamine B assay relative to control; conditions: BT-549, 48 h, read-out: Activity; in short: as §1
CCRF-CEM [7] = experiment: Growth inhibition of human CCRF-CEM cells assessed as cell growth at 10 uM incubated for 48 hrs by sulforhodamine B assay relative to control; conditions: read-out: Activity
In short: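 Single-dose screen in the NCI 60-cell-line panel at one final concentration of 10 µM. Two-day drug exposure with a sulforhodamine B endpoint. Values are growth percent for each cell line.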

CCRF-CEM [8] = experiment: Growth inhibition of human CCRF-CEM cells incubated for 48 hrs by sulforhodamine B assay; conditions: for CC50: read-out: pLC50 (the source's name) (converted); for TGI: read-out: pTGI (converted)
In short: (§3)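 NCI 60-cell-line panel, standard protocol. Cells exposed to compound for two days, growth read by sulforhodamine B staining. Tested at five 10-fold dilutions, top concentration 100 µM, to give dose-response curves.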

[9] = Growth inhibition of human HL-60(TB) cells incubated for 48 hrs by sulforhodamine B assay; conditions: HL-60, 48 h; for CC50: read-out: pLC50 (the source's name) (converted); for TGI: read-out: pTGI (converted); in short: as §3
NCI-H23 [10] = experiment: Growth inhibition of human NCI-H23 cells incubated for 48 hrs by sulforhodamine B assay; conditions: NCI-H23, 48 h; for TGI: read-out: pTGI (converted); in short: as §3
[11] = Growth inhibition of human SF295 cells incubated for 48 hrs by sulforhodamine B assay; conditions: SF-295, 48 h; for TGI: read-out: pTGI (converted); in short: as §3
[12] = Growth inhibition of human SNB19 cells incubated for 48 hrs by sulforhodamine B assay; conditions: SNB-19, 48 h; for CC50: read-out: pLC50 (the source's name) (converted); for TGI: read-out: pTGI (converted)
In short: (§4)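 Tested in the standard NCI 60-cell-line protocol with two-day drug exposure and a sulforhodamine B endpoint. Compounds were first screened at a single final concentration of 10 µM, reported as growth percent. They were then run as five 10-fold dilutions starting from a high concentration of 100 µM to give dose-response curves.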

[13] = Growth inhibition of human SNB75 cells incubated for 48 hrs by sulforhodamine B assay; conditions: SNB-75, 48 h; for TGI: read-out: pTGI (converted); in short: as §4
SK-MEL-5 = experiment: Growth inhibition of human SK-MEL-5 cells incubated for 48 hrs by sulforhodamine B assay; conditions: SK-MEL-5, 48 h; for TGI: read-out: pTGI (converted); in short: as §3
[14] = Growth inhibition of human RXF393 cells incubated for 48 hrs by sulforhodamine B assay; conditions: RXF 393, 48 h; for CC50: read-out: pLC50 (the source's name) (converted); for TGI: read-out: pTGI (converted)
In short: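 Run in the NCI 60-cell-line protocol, with 2-day drug exposure and sulforhodamine B read-out. Dose-response testing used five 10-fold dilutions starting from a high concentration of 100 µM.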

[15] = Growth inhibition of human TK10 cells incubated for 48 hrs by sulforhodamine B assay; conditions: TK-10, 48 h; for CC50: read-out: pLC50 (the source's name) (converted); for TGI: read-out: pTGI (converted); in short: as §4
MDA-MB-468 = experiment: Growth inhibition of human MDA-MB-468 cells incubated for 48 hrs by sulforhodamine B assay; conditions: MDA-MB-468, 48 h; for CC50: read-out: pLC50 (the source's name) (converted); for TGI: read-out: pTGI (converted); in short: as §3
[16] = Growth inhibition of human MOLT4 cells assessed as cell growth at 10 uM incubated for 48 hrs by sulforhodamine B assay relative to control; conditions: MOLT-4, 48 h, read-out: Activity; in short: as §1
[17] = Growth inhibition of human RPMI8226 cells assessed as cell growth at 10 uM incubated for 48 hrs by sulforhodamine B assay relative to control; conditions: RPMI-8226, 48 h, read-out: Activity; in short: as §1
A549 = experiment: Growth inhibition of human A549/ATCC cells assessed as cell growth at 10 uM incubated for 48 hrs by sulforhodamine B assay relative to control; conditions: A549, 48 h, read-out: Activity; in short: as §1
[18] = Growth inhibition of human HOP62 cells assessed as cell growth at 10 uM incubated for 48 hrs by sulforhodamine B assay relative to control; conditions: HOP-62, 48 h, read-out: Activity; in short: as §1
NCI-H226 = experiment: Growth inhibition of human NCI-H226 cells assessed as cell growth at 10 uM incubated for 48 hrs by sulforhodamine B assay relative to control; conditions: NCI-H226, 48 h, read-out: Activity; in short: as §1
NCI-H23 [19] = experiment: Growth inhibition of human NCI-H23 cells assessed as cell growth at 10 uM incubated for 48 hrs by sulforhodamine B assay relative to control; conditions: NCI-H23, 48 h, read-out: Activity; in short: as §1
[20] = Growth inhibition of human HCT116 cells assessed as cell growth at 10 uM incubated for 48 hrs by sulforhodamine B assay relative to control; conditions: HCT-116, 48 h, read-out: Activity; in short: as §1

`CC(C)[C@@]12C[C@@H](NC(=O)CO)[C@@](C)(O1)[C@@H]1CC[C@@H](C)[C@H]1[C@@H]2OC(=O)/C=C/C1CCCCC1` gave a growth at 10 µM (KM12) of 104%, a growth at 10 µM [1] of 86.3% and a growth at 10 µM [2] of 86.1%. It also gave a growth at 10 µM [3] of 101%, a growth at 10 µM [4] of 98.6% and a growth at 10 µM [5] of 94.1%. It also gave a growth at 10 µM (MCF7) of 94%, a growth at 10 µM (MDA-MB-231) of 107% and a growth at 10 µM [6] of 109%. The growth at 10 µM (CCRF-CEM [7]) was 128%, the GI50 (CCRF-CEM [8]) was > 44.7 µM and the CC50 (CCRF-CEM [8]) was > 44.7 µM. For the same molecule, the TGI (CCRF-CEM [8]) was > 44.7 µM, the GI50 [9] was > 44.7 µM and the CC50 [9] was > 44.7 µM. For the same molecule, the TGI [9] was > 44.7 µM, the GI50 (NCI-H23 [10]) was > 44.7 µM and the LC50 (NCI-H23 [10]) was > 44.7 µM. For the same molecule, the TGI (NCI-H23 [10]) was > 44.7 µM, the GI50 [11] was > 44.7 µM and the LC50 (concentration causing 50% net cell kill) [11] was > 44.7 µM. The TGI [11] was > 44.7 µM, the GI50 [12] was > 44.7 µM and the CC50 [12] was > 44.7 µM. For the same molecule, the TGI [12] was > 44.7 µM, the GI50 [13] was > 44.7 µM and the LC50 [13] was > 44.7 µM. For the same molecule, the TGI [13] was > 44.7 µM, the GI50 (SK-MEL-5) was > 44.7 µM and the LC50 (SK-MEL-5) was > 44.7 µM. For the same molecule, the TGI (SK-MEL-5) was > 44.7 µM, the GI50 [14] was 13.8 µM and the CC50 [14] was > 44.7 µM. For the same molecule, the TGI [14] was > 44.7 µM, the GI50 [15] was > 44.7 µM and the CC50 [15] was > 44.7 µM. For the same molecule, the TGI [15] was > 44.7 µM, the GI50 (MDA-MB-468) was > 44.7 µM and the CC50 (MDA-MB-468) was > 44.7 µM. For the same molecule, the TGI (MDA-MB-468) was > 44.7 µM, the growth at 10 µM [16] was 98% and the growth at 10 µM [17] was 134%. It also gave a growth at 10 µM (A549) of 92%, a growth at 10 µM [18] of 108% and a growth at 10 µM (NCI-H226) of 96.2%. For the same molecule, the growth at 10 µM (NCI-H23 [19]) was 99.4% and the growth at 10 µM [20] was 103%.

With `CC(C)[C@@]12C[C@@H](NC(=O)CO)[C@@](C)(O1)[C@@H]1CC[C@@H](C)[C@H]1[C@@H]2OC(=O)c1ccc2ccccc2c1` the growth at 10 µM (KM12) was 94.5%, the growth at 10 µM [1] was 82.5% and the growth at 10 µM [2] was 72.7%. For the same molecule, the growth at 10 µM [3] was 85%, the growth at 10 µM [4] was 82.2% and the growth at 10 µM [5] was 102%. The growth at 10 µM (MCF7) was 75.4%, the growth at 10 µM (MDA-MB-231) was 101% and the growth at 10 µM [6] was 70.2%. For the same molecule, the GI50 (CCRF-CEM [8]) was 15.8 µM, the CC50 (CCRF-CEM [8]) was 75.9 µM and the TGI (CCRF-CEM [8]) was 34.7 µM. It also gave a GI50 [9] of 20.4 µM, a CC50 [9] of 87.1 µM and a TGI [9] of 41.7 µM. For the same molecule, the GI50 (NCI-H23 [10]) was 14.1 µM, the LC50 (NCI-H23 [10]) was 57.5 µM and the TGI (NCI-H23 [10]) was 28.2 µM. For the same molecule, the GI50 [11] was 16.2 µM, the LC50 (concentration causing 50% net cell kill) [11] was 57.5 µM and the TGI [11] was 30.2 µM. The GI50 [12] was 16.2 µM, the CC50 [12] was 60.3 µM and the TGI [12] was 31.6 µM. For the same molecule, the GI50 [13] was 13.2 µM, the LC50 [13] was 56.2 µM and the TGI [13] was 27.5 µM. The GI50 (SK-MEL-5) was 16.6 µM, the LC50 (SK-MEL-5) was 56.2 µM and the TGI (SK-MEL-5) was 30.9 µM. For the same molecule, the GI50 [14] was 6.17 µM, the CC50 [14] was 49 µM and the TGI [14] was 20.4 µM. It also gave a GI50 [15] of 19.1 µM, a CC50 [15] of 60.3 µM and a TGI [15] of 33.9 µM. The GI50 (MDA-MB-468) was 14.8 µM, the CC50 (MDA-MB-468) was 57.5 µM and the TGI (MDA-MB-468) was 28.8 µM. It also gave a growth at 10 µM [16] of 74.9%, a growth at 10 µM [17] of 67.6% and a growth at 10 µM (A549) of 81%. It also gave a growth at 10 µM [18] of 89.3%, a growth at 10 µM (NCI-H226) of 90.2% and a growth at 10 µM (NCI-H23 [19]) of 80.2%. For the same molecule, the growth at 10 µM [20] was 75.7%.
